# Source: ChEMBL document CHEMBL3425438, “Investigation of (E)-3-[4-(2-Oxo-3-aryl-chromen-4-yl)oxyphenyl]acrylic Acids as Oral Selective Estrogen Receptor Down-Regulators” (J Med Chem, 2015)
# Legend:
# [1] = Octanol-buffer partition coefficient, log D of the compound at ratio of 1:100 at pH 7.4 by shake-flask method; assay type: physicochemical
# [2] = Intrinsic clearance in rat hepatocytes measured per 10^6 cells; assay type: ADME, cell-based, Hepatocyte; conditions: read-out: CLH
# [3] = Intrinsic clearance in human hepatocytes measured per 10^6 cells; assay type: ADME, cell-based, Hepatocyte; conditions: read-out: CLH
# Estrogen receptor [4] = target: T1, Estrogen receptor (Homo sapiens, UniProt P03372); experiment: Suppression of ER alpha in human MCF7 cells after 24 hrs by immunostaining analysis; assay type: cell-based
# T1 sequence (P03372 whole entry): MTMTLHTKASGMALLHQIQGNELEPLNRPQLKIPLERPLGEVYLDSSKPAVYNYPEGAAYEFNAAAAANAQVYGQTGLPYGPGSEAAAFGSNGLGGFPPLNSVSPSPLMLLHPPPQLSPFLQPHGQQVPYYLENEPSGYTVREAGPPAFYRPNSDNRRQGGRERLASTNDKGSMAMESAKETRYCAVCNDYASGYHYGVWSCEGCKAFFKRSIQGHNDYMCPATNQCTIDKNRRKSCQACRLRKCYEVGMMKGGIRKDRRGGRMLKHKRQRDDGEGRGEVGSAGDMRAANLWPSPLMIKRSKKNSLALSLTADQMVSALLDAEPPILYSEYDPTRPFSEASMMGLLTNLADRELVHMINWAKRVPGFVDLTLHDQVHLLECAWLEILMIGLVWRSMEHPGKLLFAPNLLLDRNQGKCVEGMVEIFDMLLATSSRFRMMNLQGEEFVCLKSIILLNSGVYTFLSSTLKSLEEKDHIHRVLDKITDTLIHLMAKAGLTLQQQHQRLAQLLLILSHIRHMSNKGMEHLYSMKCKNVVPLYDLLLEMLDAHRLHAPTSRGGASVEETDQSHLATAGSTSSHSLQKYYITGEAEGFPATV
# Estrogen receptor [5] = target: T1, Estrogen receptor; experiment: Binding affinity to ER alpha (unknown origin) by LanthaScreen TR-FRET competitive binding assay
# Method in brief: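 LanthaScreen TR-FRET ERα competitive binding; 12-point half-log concentration response; TR-FRET emission ratio read on microplate reader; IC50 reported.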
# [6] = target: Voltage-gated inwardly rectifying potassium channel KCNH2 (Homo sapiens, UniProt Q12809); experiment: Inhibition of hERG channel by electrophysiology; assay type: toxicity
# [7] = Thermodynamic solubility of the compound in 0.1 M aqueous phosphate buffer at 25 degC at pH 7.4 after 24 hrs; assay type: physicochemical; conditions: read-out: Therm_solubility
# [8] = Free plasma concentration in rat by LC-UV-MS analysis; assay type: ADME, cell-free
# Method in brief: (§1)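 Equilibrium dialysis in plasma of the matching species at 37 °C; free and bound concentrations quantified by LC-UV-MS; reported as % free.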
# [9] = Dissociation constant, pKa of the compound by potentiometric analysis […] phenol; assay type: physicochemical
# Method in brief: (§2)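 pKa (acid and phenol) by potentiometric titration.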
# [10] = Drug metabolism in rat hepatocytes assessed as formation of glucuronide conjugates by LC-UV-MS analysis; assay type: ADME, cell-based, Hepatocyte
# [11] = Intrinsic clearance in mouse hepatocytes measured per 10^6 cells; assay type: ADME, cell-based, Hepatocyte; conditions: read-out: CLH
# [12] = Apparent permeability from apical to basolateral side in human Caco2 cells; assay type: ADME, cell-based; conditions: Caco-2
# [13] = Clearance in Alderley Park Han Wistar rat at 0.5 mg/kg, iv; assay type: ADME, organism-based; set-up: dose 0.5 mg/kg, route intravenous; conditions: in vivo
# [14] = Oral bioavailability in Alderley Park Han Wistar rat at 5 mg/kg using HPMC/tween suspension; assay type: ADME, organism-based; conditions: in vivo
# Method in brief: (§3)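 Fed Han Wistar rats, two per study; oral HPMC/tween suspension at 1, 5 or 50 mg/kg as stated per line; IV reference 0.5 mg/kg in aqueous DMSO/cyclodextrin.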
# MCF7 = experiment: Inhibition of cell proliferation in human MCF7 cells after 7 days by laser scanning imaging cytometer analysis; assay type: functional, cell-based; conditions: MCF7, 168 h
# Method in brief: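 MCF-7 cells plated in reduced-serum medium the day before; concentration response for 7 days; cell number by nucleic acid stain, read on laser scanning imaging cytometer; EC50 for decrease in proliferation.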
# [15] = Volume of distribution at steady state in Alderley Park Han Wistar rat at 0.5 mg/kg, iv; assay type: ADME, organism-based; set-up: dose 0.5 mg/kg, route intravenous; conditions: in vivo, read-out: Vdss
# Method in brief: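 Fed CD-1 mice or Alderley Park Han Wistar rats, two animals per study; IV 0.5 mg/kg as aqueous solution of DMSO and cyclodextrin; clearance and Vss derived.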
# [16] = Free plasma concentration in mouse by LC-UV-MS analysis; assay type: ADME, cell-free; method in brief: as §1
# [17] = Free plasma concentration in human by LC-UV-MS analysis; assay type: ADME, cell-free; method in brief: as §1
# Estrogen receptor [18] = target: T1, Estrogen receptor; experiment: Antagonist activity at ER alpha in human MCF7 cells assessed as inhibition of estradiol-induced PR expression treated for 24 hrs after incubation with estradiol for 30 mins by laser scanning imaging cytometer analysis; assay type: cell-based
# [19] = Dissociation constant, pKa of the compound in acidic medium by potentiometric analysis; assay type: physicochemical; method in brief: as §2
# [20] = Oral bioavailability in Alderley Park Han Wistar rat at 1 mg/kg using HPMC/tween suspension; assay type: ADME, organism-based; conditions: in vivo; method in brief: as §3
# [21] = Dissociation constant, pKa of the compound by potentiometric analysis; assay type: physicochemical; method in brief: as §2
# Estrogen receptor [22] = target: T1, Estrogen receptor; experiment: Agonist activity at ER alpha in human MCF7 cells assessed as PR gene expression after 24 hrs by laser scanning imaging cytometer analysis; assay type: cell-based; conditions: read-out: IC50 (the source's name)
# Sequence of Voltage-gated inwardly rectifying potassium channel KCNH2 (Q12809 whole entry): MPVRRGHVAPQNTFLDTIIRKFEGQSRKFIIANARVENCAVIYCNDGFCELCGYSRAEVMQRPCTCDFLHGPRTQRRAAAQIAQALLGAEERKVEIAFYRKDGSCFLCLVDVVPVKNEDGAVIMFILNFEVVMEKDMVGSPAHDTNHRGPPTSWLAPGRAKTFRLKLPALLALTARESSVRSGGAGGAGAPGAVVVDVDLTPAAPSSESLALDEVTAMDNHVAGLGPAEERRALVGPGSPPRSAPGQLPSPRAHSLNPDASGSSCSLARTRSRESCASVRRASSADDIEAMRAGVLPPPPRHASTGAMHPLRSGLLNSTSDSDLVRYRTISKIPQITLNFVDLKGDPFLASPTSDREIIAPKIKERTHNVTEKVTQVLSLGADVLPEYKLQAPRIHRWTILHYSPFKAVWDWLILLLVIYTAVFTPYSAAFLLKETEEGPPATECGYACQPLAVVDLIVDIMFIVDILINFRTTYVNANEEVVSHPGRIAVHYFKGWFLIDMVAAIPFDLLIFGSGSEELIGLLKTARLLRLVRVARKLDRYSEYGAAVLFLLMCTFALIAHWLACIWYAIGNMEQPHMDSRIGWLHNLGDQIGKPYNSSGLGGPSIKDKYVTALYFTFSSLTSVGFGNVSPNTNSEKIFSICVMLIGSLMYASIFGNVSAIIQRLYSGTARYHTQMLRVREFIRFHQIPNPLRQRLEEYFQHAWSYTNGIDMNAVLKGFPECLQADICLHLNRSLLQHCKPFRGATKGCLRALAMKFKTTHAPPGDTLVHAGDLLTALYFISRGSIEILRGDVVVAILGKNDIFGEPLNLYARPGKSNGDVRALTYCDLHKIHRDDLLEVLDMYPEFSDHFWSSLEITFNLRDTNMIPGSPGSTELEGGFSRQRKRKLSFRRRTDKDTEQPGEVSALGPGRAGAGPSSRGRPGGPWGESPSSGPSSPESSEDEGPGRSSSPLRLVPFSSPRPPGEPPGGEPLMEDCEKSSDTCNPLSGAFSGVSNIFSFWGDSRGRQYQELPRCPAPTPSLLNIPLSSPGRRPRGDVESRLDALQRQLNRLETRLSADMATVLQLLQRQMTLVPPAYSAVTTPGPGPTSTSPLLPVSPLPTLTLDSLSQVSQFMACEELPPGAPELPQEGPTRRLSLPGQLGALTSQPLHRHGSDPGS
SMILES,logD [1],hepatocyte CLint [2],hepatocyte CLint [3],IC50 (Estrogen receptor [4]),IC50 (Estrogen receptor [5]),further results
O=C(O)/C=C/c1ccc(Cc2c(-c3ccc(OC(F)(F)F)cc3)c(=O)oc3ccccc23)cc1,2.8,20 µL/min/1e6 cells,8 µL/min/1e6 cells,1300 nM,360 nM,–
CC/C(=C(\c1ccc(O)cc1)c1ccc(/C=C/C(=O)O)cc1)c1ccccc1,–,12 µL/min/1e6 cells,–,–,–,IC50 [6]: > 100 µM; solubility thermodynamic at 24 h [7]: 200 µM; fraction unbound [8]: 0.0009
O=C(O)/C=C/c1ccc(Cc2c(-c3ccc(OC(F)(F)F)cc3)c(=O)oc3cc(F)ccc23)cc1,2.5,4.4 µL/min/1e6 cells,–,10600 nM,5800 nM,–
COc1ccc2c(Cc3ccc(/C=C/C(=O)O)cc3)c(-c3ccc(OC(F)(F)F)cc3)c(=O)oc2c1,3,23 µL/min/1e6 cells,23 µL/min/1e6 cells,3600 nM,1100 nM,–
O=C(O)/C=C/c1ccc(Cc2c(-c3cccc(OC(F)(F)F)c3)c(=O)oc3cc(O)ccc23)cc1,2.9,–,–,1710 nM,5.9 nM,–
Cc1cc(F)ccc1-c1c(Cc2ccc(/C=C/C(=O)O)cc2)c2ccc(C(F)F)cc2oc1=O,2.2,16 µL/min/1e6 cells,< 3 µL/min/1e6 cells,> 2150 nM,390 nM,–
Cc1cc(F)ccc1-c1c(Nc2ccc(/C=C/C(=O)O)cc2)c2ccc(O)cc2oc1=O,1.3,–,–,1450 nM,25 nM,–
O=C(O)/C=C/c1ccc(Cc2c(-c3ccc(F)cc3F)c(=O)oc3cc(O)ccc23)cc1,1.7,–,–,660 nM,3 nM,–
Cc1c(O)ccc2c(Cc3ccc(/C=C/C(=O)O)cc3)c(-c3ccc(OC(F)(F)F)cc3)c(=O)oc12,3.4,39 µL/min/1e6 cells,20 µL/min/1e6 cells,5840 nM,280 nM,pKa [9]: 8.5
Cc1cccc(-c2c(Cc3ccc(/C=C/C(=O)O)cc3)c3ccc(O)cc3oc2=O)c1,2.2,–,–,3090 nM,17 nM,–
COc1cc(F)ccc1-c1c(Cc2ccc(/C=C/C(=O)O)cc2)c2ccc(O)cc2oc1=O,1.8,–,–,2260 nM,11 nM,–
Cc1cc(F)ccc1-c1c(Cc2ccc(/C=C/C(=O)O)cc2)c2ccc(N)cc2oc1=O,1.7,18 µL/min/1e6 cells,10 µL/min/1e6 cells,1380 nM,–,–
Cc1cc(F)ccc1-c1c(Oc2ccc(/C=C/C(=O)O)cc2)c2cc(F)c(O)cc2oc1=O,0.8,84 µL/min/1e6 cells,28 µL/min/1e6 cells,> 3000 nM,7.4 nM,pKa [9]: 5.8
COc1cccc(-c2c(Cc3ccc(/C=C/C(=O)O)cc3)c3ccc(O)cc3oc2=O)c1,1.9,–,–,5640 nM,41 nM,–

# Further compounds by falling IC50 (Estrogen receptor [4]), results first:
logD [1],hepatocyte CLint [2],hepatocyte CLint [3],IC50 (Estrogen receptor [4]),IC50 (Estrogen receptor [5]),SMILES,further results
2.6,–,–,531 nM,4.6 nM,O=C(O)/C=C/c1ccc(Cc2c(-c3ccc(C(F)(F)F)cc3)c(=O)oc3cc(O)ccc23)cc1,–
0.6,33 µL/min/1e6 cells,11 µL/min/1e6 cells,509 nM,3.2 nM,Cc1cc(F)ccc1-c1c(Oc2ccc(/C=C/C(=O)O)cc2)c2ccc(O)c(F)c2oc1=O,pKa [9]: 6.1
3,3 µL/min/1e6 cells,11 µL/min/1e6 cells,506 nM,50 nM,Cc1cc(OC(F)(F)F)ccc1-c1c(Oc2ccc(/C=C/C(=O)O)cc2)c2ccc(C(F)F)cc2oc1=O,–
2.4,–,–,471 nM,3.7 nM,O=C(O)/C=C/c1ccc(Cc2c(-c3ccc(Cl)cc3)c(=O)oc3cc(O)ccc23)cc1,–
1.9,–,–,350 nM,3.8 nM,COc1ccc(-c2c(Cc3ccc(/C=C/C(=O)O)cc3)c3ccc(O)cc3oc2=O)cc1,–
3.1,37 µL/min/1e6 cells,17 µL/min/1e6 cells,320 nM,10 nM,Cc1cc2c(Cc3ccc(/C=C/C(=O)O)cc3)c(-c3ccc(OC(F)(F)F)cc3)c(=O)oc2cc1O,pKa [9]: 7.6
2,–,–,256 nM,5.8 nM,Cc1cc(F)ccc1-c1c(-c2ccc(/C=C/C(=O)O)cc2)c2ccc(O)cc2oc1=O,–
–,21 µL/min/1e6 cells,20 µL/min/1e6 cells,253 nM,50 nM,CCOc1ccc2c(Oc3ccc(/C=C/C(=O)O)cc3)c(-c3ccc(OC(F)(F)F)cc3C)c(=O)oc2c1,–
2,27 µL/min/1e6 cells,9 µL/min/1e6 cells,248 nM,72 nM,Cc1cc(F)ccc1-c1c(Oc2ccc(/C=C/C(=O)O)cc2)c2ccccc2oc1=O,bioavailability [20]: 47%; Papp A→B [12]: 47 ×10⁻⁶ cm/s; clearance [13]: 23 mL/min/kg; IC50 [6]: > 100 µM; solubility thermodynamic at 24 h [7]: > 1500 µM; fraction unbound [8]: 0.014; Vd [15]: 0.47 L/kg; fraction unbound [17]: 0.005; pKa [21]: 5.3; IC50 (Estrogen receptor [18]): 330 nM
–,–,–,178 nM,2.2 nM,O=C(O)/C=C/c1ccc(Cc2c(-c3ccc(F)cc3Cl)c(=O)oc3cc(O)ccc23)cc1,–
2.1,81 µL/min/1e6 cells,11 µL/min/1e6 cells,117 nM,3.9 nM,Cc1cc(F)ccc1-c1c(Cc2ccc(/C=C/C(=O)O)cc2)c2ccc(O)cc2oc1=O,pKa [9]: 7.7
2.5,19 µL/min/1e6 cells,7 µL/min/1e6 cells,100 nM,15 nM,Cc1cc(OC(F)(F)F)ccc1-c1c(Oc2ccc(/C=C/C(=O)O)cc2)c2ccccc2oc1=O,bioavailability [20]: 35%; Papp A→B [12]: 39 ×10⁻⁶ cm/s; clearance [13]: 15 mL/min/kg; EC50 (Estrogen receptor [22]): > 3.1 µM; EC50 (MCF7): 20 nM; solubility thermodynamic at 24 h [7]: > 470 µM; fraction unbound [8]: 0.0032; Vd [15]: 1.7 L/kg; fraction unbound [17]: 0.0016; pKa [21]: 3.7; IC50 (Estrogen receptor [18]): 180 nM
2.3,–,–,60 nM,9.9 nM,Cc1cc(F)ccc1-c1c(N(C)c2ccc(/C=C/C(=O)O)cc2)c2ccc(O)cc2oc1=O,–
1.6,69 µL/min/1e6 cells,14 µL/min/1e6 cells,55 nM,1.3 nM,Cc1cc(F)ccc1-c1c(Cc2ccc(/C=C/C(=O)O)cc2)c2c(F)cc(O)cc2oc1=O,Drug metabolism [10]: metabolite_detected; pKa [9]: 7.2
2.8,40 µL/min/1e6 cells,9 µL/min/1e6 cells,52 nM,1.6 nM,O=C(O)/C=C/c1ccc(Cc2c(-c3ccc(OC(F)(F)F)cc3)c(=O)oc3cc(O)ccc23)cc1,pKa [9]: 8.7
–,–,–,30 nM,1.5 nM,Cc1cc(Cl)ccc1-c1c(Cc2ccc(/C=C/C(=O)O)cc2)c2ccc(O)cc2oc1=O,–
1.6,50 µL/min/1e6 cells,32 µL/min/1e6 cells,21 nM,0.4 nM,Cc1cc(F)ccc1-c1c(Oc2ccc(/C=C/C(=O)O)cc2)c2ccc(O)cc2oc1=O,hepatocyte CLint [11]: 68 µL/min/1e6 cells; Papp A→B [12]: 19 ×10⁻⁶ cm/s; clearance [13]: 35 mL/min/kg; bioavailability [14]: 5%; EC50 (MCF7): 4.5 nM; solubility thermodynamic at 24 h [7]: > 2000 µM; fraction unbound [8]: 0.0051; Vd [15]: 0.9 L/kg; fraction unbound [16]: 0.028; pKa [9]: 7.1; fraction unbound [17]: 0.0025; IC50 (Estrogen receptor [18]): 27 nM; pKa [19]: 3.9
3.1,–,–,7 nM,1 nM,Cc1cc(OC(F)(F)F)ccc1-c1c(Cc2ccc(/C=C/C(=O)O)cc2)c2ccc(O)cc2oc1=O,–
